Source: ChEMBL document CHEMBL1667749, “Design & synthesis of N'-[substituted] pyridine-4-carbohydrazides as potential anticonvulsant agents” (Eur J Med Chem, 2011)
Activity calls are given as the source filed them. The calls are words filed in the database; no cut-off is given here.

Experiments:
Rattus norvegicus [1] = assay: Acute toxicity in Sprague-Dawley rat assessed as motor impairment at 100 mg/kg, ip after 1 hr; type: organism-based; parameters: dose 100 mg/kg, route intraperitoneal; conditions: in vivo
Procedure, shortened: (§1)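 Male albino Sprague Dawley rats, two per dose, given test compound i.p. as a suspension in 0.5% methyl cellulose. Behaviour was closely observed and recorded over 4 h to detect acute motor impairment. Values are scored as animals toxic over animals tested at each time point.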

Rattus norvegicus [2] = assay: Anticonvulsant activity in Sprague-Dawley rat assessed as protection against maximal electroshock-induced seizures at 30 mg/kg, po after 2 hrs; type: functional
Procedure, shortened: (§2)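 Male Sprague Dawley rats (100–150 g; 115–150 g in text), compound suspended in 0.5% methyl cellulose, given orally; MES challenge: 60 Hz alternating current, 150 mA, 0.2 s via corneal electrodes primed with 0.5% tetracaine HCl electrolyte. Protection = abolition of hind limb tonic extension; four rats per time point, scored as number protected.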

Rattus norvegicus [3] = assay: Anticonvulsant activity in Sprague-Dawley rat assessed as protection against maximal electroshock-induced seizures at 30 mg/kg, po after 1 hr; type: functional, organism-based; parameters: dose 30 mg/kg; procedure, shortened: as §2
[4] = Octanol-phosphate buffer partition coefficient, log P of the compound at 5 mg, after 24 hrs by UV spectroscopic analysis; type: physicochemical
Procedure, shortened: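 5 mg compound added to 10 mL octanol plus 10 mL phosphate buffer in stoppered tube, mechanically shaken 24 h at room temperature, then left in separating funnel 6 h to equilibrate.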

[5] = Neurotoxicity in ip dosed albino CF-1 mouse assessed as motor impairment after 8 hrs by rotarod test; type: toxicity, organism-based; conditions: in vivo, read-out: ID50
Mus musculus [6] = assay: Anticonvulsant activity in albino CF-1 mouse assessed as protection against subcutaneous metrazol-induced seizures at 300 mg/kg, ip after 0.5 hrs; type: functional, organism-based; parameters: dose 300 mg/kg
Procedure, shortened: (§3)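 Male CF-1 mice, i.p. at 30, 100, 300 mg/kg in 0.5% methyl cellulose; metrazol dose convulsing 97% of animals injected s.c. in midline neck fold, mice isolated and watched 30 min; protected if no 3–5 s clonic spasm episode of limbs, jaws or vibrissae.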

Mus musculus [7] = assay: Anticonvulsant activity in ipp dosed albino CF-1 mouse assessed as protection against subcutaneous metrazol-induced seizures after 1 hr; type: functional; conditions: albino CF-1, sc
Mus musculus [8] = assay: Neurotoxicity in albino CF-1 mouse assessed as motor impairment at 300 mg/kg, ip after 0.5 hrs by rotarod test; type: toxicity, organism-based; parameters: dose 300 mg/kg, route intraperitoneal; conditions: in vivo
Procedure, shortened: (§4)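 Minimal motor impairment in male CF-1 mice by rotorod after i.p. dosing; toxic if animal falls off rotating rod 3 times within 1 min. Screen doses 30, 100, 300 mg/kg; quantitative TD50 (95% confidence interval) determined at time of peak effect.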

Mus musculus [9] = assay: Anticonvulsant activity in albino CF-1 mouse assessed as protection against 6 Hz psychomotor seizure at 100 mg/kg, ip after 1 hr by minimal clonic seizure test; type: functional; conditions: route intraperitoneal
Procedure, shortened: (§5)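 Male CF-1 mice (18–25 g), i.p. 100 mg/kg in 0.5% methyl cellulose suspension; 6 Hz corneal stimulation, 32 mA for 3 s, four mice per time point. Protected if no minimal clonic phase with stereotyped automatistic behaviour.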

Mus musculus [10] = assay: Anticonvulsant activity in ip dosed albino CF-1 mouse assessed as dose required to protect against maximal electroshock-induced seizures after 2 hrs; type: functional
Procedure, shortened: (§6)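 Male CF-1 mice (18–25 g), i.p. in 0.5% methyl cellulose at 30, 100 and 300 mg/kg; MES: 60 Hz, 50 mA, 0.2 s through tetracaine-primed corneal electrodes; protection = abolished hind limb tonic extension. Value given as minimum dose active in half or more of mice.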

Rattus norvegicus [11] = assay: Acute toxicity in Sprague-Dawley rat assessed as motor impairment at 300 mg/kg, ip after 1 hr; type: organism-based; parameters: dose 300 mg/kg, route intraperitoneal; conditions: in vivo; procedure, shortened: as §1
Mus musculus [12] = assay: Anticonvulsant activity in ip dosed albino CF-1 mouse assessed as dose required to protect against maximal electroshock-induced seizures after 4 hrs; type: functional; procedure, shortened: as §6
Rattus norvegicus [13] = assay: Acute toxicity in Sprague-Dawley rat assessed as motor impairment at 300 mg/kg, ip after 0.25 hrs; type: organism-based; parameters: dose 300 mg/kg, route intraperitoneal; conditions: in vivo; procedure, shortened: as §1
Mus musculus [14] = assay: Anticonvulsant activity in ip dosed albino CF-1 mouse assessed as protection against maximal electroshock-induced seizures after 1 hr; type: functional; conditions: albino CF-1, ip
Rattus norvegicus [15] = assay: Toxicity in Sprague-Dawley rat assessed as change in body weight at 200 mg/kg, ip measured after 24 hrs of clonus of one of the fore limbs seizure stage in non-protected rat; type: organism-based; parameters: dose 200 mg/kg, route intraperitoneal; conditions: in vivo
Procedure, shortened: (§7)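 Male Sprague Dawley rats (150–180 g) dosed i.p. then challenged with pilocarpine; body weight change measured 24 h after first Stage III seizure, split by protected and non-protected rats, given ± S.E.M.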

Rattus norvegicus [16] = assay: Neurotoxicity in Sprague-Dawley rat assessed as motor impairment at 30 mg/kg, po after 0.5 hrs by rotarod test; type: toxicity, organism-based; parameters: dose 30 mg/kg, route oral; conditions: in vivo
Mus musculus [17] = assay: Anticonvulsant activity in albino CF-1 mouse assessed as protection against 6 Hz psychomotor seizure at 100 mg/kg, ip after 4 hrs by minimal clonic seizure test; type: functional, organism-based; parameters: dose 100 mg/kg; procedure, shortened: as §5
Rattus norvegicus [18] = assay: Acute toxicity in Sprague-Dawley rat assessed as motor impairment at 100 mg/kg, ip after 0.25 hrs; type: organism-based; parameters: dose 100 mg/kg, route intraperitoneal; conditions: in vivo; procedure, shortened: as §1
Rattus norvegicus [19] = assay: Acute toxicity in Sprague-Dawley rat assessed as motor impairment at 100 mg/kg, ip after 4 hrs; type: organism-based; parameters: dose 100 mg/kg, route intraperitoneal; conditions: in vivo; procedure, shortened: as §1
Rattus norvegicus [20] = assay: Anticonvulsant activity in Sprague-Dawley rat assessed as protection against maximal electroshock-induced seizures at 30 mg/kg, po after 4 hrs; type: functional, organism-based; parameters: dose 30 mg/kg; procedure, shortened: as §2
Rattus norvegicus [21] = assay: Neurotoxicity in Sprague-Dawley rat assessed as motor impairment at 30 mg/kg, po after 2 hrs by rotarod test; type: toxicity, organism-based; parameters: dose 30 mg/kg, route oral; conditions: in vivo
Rattus norvegicus [22] = assay: Neurotoxicity in Sprague-Dawley rat assessed as motor impairment at 30 mg/kg, po after 4 hrs by rotarod test; type: toxicity, organism-based; parameters: dose 30 mg/kg, route oral; conditions: in vivo
Mus musculus [23] = assay: Anticonvulsant activity in albino CF-1 mouse assessed as protection against maximal electroshock-induced seizures at 300 mg/kg, ip after 0.5 hrs; type: functional, organism-based; parameters: dose 300 mg/kg; procedure, shortened: as §6
Rattus norvegicus [24] = assay: Toxicity in Sprague-Dawley rat assessed as change in body weight at 200 mg/kg, ip measured after 24 hrs of clonus of one of the fore limbs seizure stage in protected rat; type: organism-based; parameters: dose 200 mg/kg, route intraperitoneal; conditions: in vivo; procedure, shortened: as §7
Mus musculus [25] = assay: Anticonvulsant activity in albino CF-1 mouse assessed as protection against 6 Hz psychomotor seizure at 100 mg/kg, ip after 2 hrs by minimal clonic seizure test; type: functional; procedure, shortened: as §5
Mus musculus [26] = assay: Neurotoxicity in albino CF-1 mouse assessed as motor impairment at 300 mg/kg, ip after 4 hrs by rotarod test; type: toxicity, organism-based; parameters: dose 300 mg/kg, route intraperitoneal; conditions: in vivo; procedure, shortened: as §4
Rattus norvegicus [27] = assay: Neurotoxicity in Sprague-Dawley rat assessed as motor impairment at 30 mg/kg, po after 0.25 hrs by rotarod test; type: toxicity, organism-based; parameters: dose 30 mg/kg, route oral; conditions: in vivo
Rattus norvegicus [28] = assay: Acute toxicity in Sprague-Dawley rat assessed as motor impairment at 100 mg/kg, ip after 2 hrs; type: organism-based; parameters: dose 100 mg/kg, route intraperitoneal; conditions: in vivo; procedure, shortened: as §1
Rattus norvegicus [29] = assay: Neurotoxicity in Sprague-Dawley rat assessed as motor impairment at 30 mg/kg, po after 1 hr by rotarod test; type: toxicity, organism-based; parameters: dose 30 mg/kg, route oral; conditions: in vivo
Mus musculus [30] = organism: Mus musculus; assay: Protective index, ratio of TD50 for albino CF-1 mouse to ED50 for albino CF-1 mouse assessed as protection against 6 Hz psychomotor seizure; type: functional
Procedure, shortened: (§8)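 Protection index = TD50 (rotorod, mice, i.p.) divided by ED50 from MES or 6 Hz test, each at its time of peak effect.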

Rattus norvegicus [31] = assay: Anticonvulsant activity in Sprague-Dawley rat assessed as protection against maximal electroshock-induced seizures at 30 mg/kg, po after 0.25 hrs; type: functional, organism-based; parameters: dose 30 mg/kg; procedure, shortened: as §2
Rattus norvegicus [32] = assay: Acute toxicity in Sprague-Dawley rat assessed as motor impairment at 300 mg/kg, ip after 0.5 hrs; type: organism-based; parameters: dose 300 mg/kg, route intraperitoneal; conditions: in vivo; procedure, shortened: as §1
Mus musculus [33] = assay: Anticonvulsant activity in ip dosed albino CF-1 mouse assessed as protection against 6 Hz psychomotor seizure after 0.25 hrs by minimal clonic seizure test; type: functional; conditions: albino CF-1, ip
Procedure, shortened: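 Quantitative 6 Hz test in male CF-1 mice dosed i.p.; 32 mA for 3 s via corneal electrodes at time of peak effect; ED50 with 95% confidence interval, slope and standard error reported.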

Mus musculus [34] = organism: Mus musculus; assay: Protective index, ratio of TD50 for albino CF-1 mouse to ED50 for albino CF-1 mouse assessed as protection against maximal electroshock-induced seizures; type: functional; procedure, shortened: as §8
Mus musculus [35] = assay: Anticonvulsant activity in albino CF-1 mouse assessed as protection against 6 Hz psychomotor seizure at 100 mg/kg, ip after 0.25 hrs by minimal clonic seizure test; type: functional; conditions: route intraperitoneal; procedure, shortened: as §5
Mus musculus [36] = assay: Anticonvulsant activity in albino CF-1 mouse assessed as protection against subcutaneous metrazol-induced seizures at 300 mg/kg, ip after 4 hrs; type: functional, organism-based; parameters: dose 300 mg/kg; procedure, shortened: as §3
Rattus norvegicus [37] = assay: Acute toxicity in Sprague-Dawley rat assessed as motor impairment at 100 mg/kg, ip after 0.5 hrs; type: organism-based; parameters: dose 100 mg/kg, route intraperitoneal; conditions: in vivo; procedure, shortened: as §1
Rattus norvegicus [38] = assay: Anticonvulsant activity in Sprague-Dawley rat assessed as protection against pilocarpine-induced status epilepticus at 200 mg/kg, ip; type: functional, organism-based; parameters: dose 200 mg/kg
Procedure, shortened: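 Male albino Sprague Dawley rats (150–180 g) dosed i.p., then challenged with pilocarpine; qualitative screen scored as protection or no protection, seizure severity graded on the Racine scale; N/F and deaths recorded, time taken post first Stage III seizure.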

Rattus norvegicus [39] = assay: Anticonvulsant activity in Sprague-Dawley rat assessed as protection against maximal electroshock-induced seizures at 30 mg/kg, po after 0.5 hrs; type: functional, organism-based; parameters: dose 30 mg/kg; procedure, shortened: as §2
Mus musculus [40] = assay: Anticonvulsant activity in albino CF-1 mouse assessed as protection against 6 Hz psychomotor seizure at 100 mg/kg, ip after 0.5 hrs by minimal clonic seizure test; type: functional; procedure, shortened: as §5

## O=C(N/N=C\c1ccc(Oc2ccc(F)cc2)cc1)c1ccncc1
Rattus norvegicus [1]
  Activity: Non-toxic
Rattus norvegicus [2]
  Activity: 25%
Rattus norvegicus [3]
  Activity: inactive
[4]
  logP at 24 h: 3.5
[5]
  TD50 at 8 h: 344 mg/kg
Mus musculus [6]
  Activity: inactive
Mus musculus [7]
  ED50: > 250 mg/kg
Mus musculus [8]
  Activity: Non-toxic
Mus musculus [9]
  Activity: 50%
Mus musculus [10]
  Activity: 100 mg/kg
Rattus norvegicus [11]
  Activity: Toxic
Mus musculus [12]
  Activity: 300 mg/kg
Rattus norvegicus [13]
  Activity: Toxic
Mus musculus [14]
  ED50: 128 mg/kg
Rattus norvegicus [15]
  Activity: 24.2 g
Rattus norvegicus [16]
  Activity: Non-toxic
Mus musculus [17]
  Activity: inactive
Rattus norvegicus [18]
  Activity: Non-toxic
Rattus norvegicus [19]
  Activity: Non-toxic
Rattus norvegicus [20]
  Activity: inactive
Rattus norvegicus [21]
  Activity: Non-toxic
Rattus norvegicus [22]
  Activity: Non-toxic
Mus musculus [23]
  Activity: inactive
Rattus norvegicus [24]
  Activity: Non-toxic
Mus musculus [25]
  Activity: inactive
Mus musculus [26]
  Activity: Non-toxic
Rattus norvegicus [27]
  Activity: Non-toxic
Rattus norvegicus [28]
  Activity: Non-toxic
Rattus norvegicus [29]
  Activity: Non-toxic
Mus musculus [30]
  PI: 6.44
Rattus norvegicus [31]
  Activity: inactive
Rattus norvegicus [32]
  Activity: Toxic
Mus musculus [33]
  ED50: 53.3 mg/kg
Mus musculus [34]
  PI: 2.67
Mus musculus [35]
  Activity: 75%
Mus musculus [36]
  Activity: inactive
Rattus norvegicus [37]
  Activity: Non-toxic
Rattus norvegicus [38]
  Activity: inactive
Rattus norvegicus [39]
  Activity: inactive
Mus musculus [40]
  Activity: Active
